Molecules are shown by their SMILES. ≈ marks a conversion by molar mass, not a printed value.

A short description of data set [1]: Distribution coefficient Log D of compound at pH 7.4. Conditions: octanol/water; call rule not given here. It counts as physicochemical. The procedure, abridged:
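Compound (1–2 mg) shaken for 1 h at 750 osc/min with octanol and pH 7.4 phosphate buffer (0.1 M KH2PO4/NaOH), each presaturated with the other for 18 h. Both layers filtered through 0.2 µm PTFE and analysed by HPLC. Log D taken as log of normalised peak area in octanol over that in buffer.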

Data set [2] in a line: Apparent permeability in Caco-2 cell from apical to basolateral. The data set is classed as ADME, cell-based. Conditions: human. The procedure, abridged: (§1)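 Caco-2 monolayers (10-21 day culture, passage 30-40), confluence confirmed by TEER; medium replaced by HBSS pH 7.4. Test compound 1 µM, cassetted with 2 reference compounds (10 µM), added apically or basolaterally (n = 4); 2 h at 37 °C, 5% CO2. Receiver side analysed by LC-MSMS; Papp normalised to the known Papps of the reference compounds.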

The nature of data set [3]: Apparent permeability in Caco-2 cell from basolateral to apical. Conditions: human. It counts as ADME, cell-based. The essentials:
as §1
On the technique in general: Passage across Caco-2 layers is used to estimate intestinal permeability.

The target in data set [4] is T1, Inosine-5'-monophosphate dehydrogenase 2 (Homo sapiens, UniProt P12268). The data set can be described thus: Inhibition of IMPDH2.
Data set [5] deals with T1, Inosine-5'-monophosphate dehydrogenase 2. In words: Inhibition of IMPDH2 at 30 uM.
The subject of the next data set is PBMC. In words: Antiproliferative activity against PBMC. It counts as functional, cell-based. Conditions: Homo sapiens.
The nature of data set [6]: Aqueous solubility at pH 5. The data set is classed as physicochemical. The procedure, abridged:
(§2)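 Solid compound (0.5 mg) shaken in 150 mM phosphate buffer at room temperature for 90 min, then filtered. Filtrate concentration measured by HPLC (UV 254 nm) against a three-point calibration curve made from DMSO stocks. Done in duplicate at pH 7.4 and pH 5.0.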

Data set [7] in a line: Aqueous solubility at pH 7.4. It counts as physicochemical. The procedure, abridged:
as §2

As a reminder, the logD is lipophilicity at a set pH, counting ionised and neutral species. One may read the Papp A→B as the apparent permeability from the apical to the basolateral side of a cell layer. Broadly, the Papp B→A is the apparent permeability from the basolateral to the apical side of a cell layer. `Cn1cc(C#N)c2ccccc21`: the logD in data set [1] came out at 2.3. In addition, the apical-to-basolateral permeability (Papp A→B) in data set [2] was determined as 36.7 ×10⁻⁶ cm/s. Moreover, in data set [3], the Papp B→A was 37.4 ×10⁻⁶ cm/s.
In general, IC50 refers to the concentration that inhibits the measured activity by half. A low value points to inhibition by little substance. In the case of `O=C(NOCc1ccccc1)Nc1cccc2c(-c3ccncc3)c[nH]c12`, in data set [4], the half-maximal inhibitory concentration (IC50) turned out to be 1.36 µM.
On to `CONC(=O)Nc1ccc2c(-c3ccncc3)c[nH]c2c1`, for which the half-inhibitory concentration (IC50) in data set [4] worked out at 1.11 µM.
Consider `Cn1cc(C#N)c2ccc(NS(=O)(=O)c3ccccc3)cc21`, for which, in data set [4], the IC50 is 7.68 µM.
As to `CN(C(=O)Nc1ccc2c(C#N)c[nH]c2c1)c1ccccc1`, in data set [4], the midpoint of inhibition, the IC50, lay at 15.4 µM.
What is called Inhibition is the percentage by which the read-out fell short of the control. A higher Inhibition goes with a strong effect. With `N#Cc1c[nH]c2cc(Nc3nc4ccccc4o3)ccc12`, the Inhibition in data set [5] amounted to 48%.
One may read the solubility as how much of the substance goes into solution per volume. A high value points to a readily soluble substance. For the compound `CN(C(=O)Nc1ccc2c(-c3ccncc3)c[nH]c2c1)c1ccccc1`, in data set [1], the logD amounted to 2.93. The IC50 was 0.084 µM in data set [4] and 12 µM with PBMC. The compound further returned a solubility in data set [6] of 42 µg/mL (≈ 123 µM). Moreover, the Papp A→B in data set [2] was 14.3 ×10⁻⁶ cm/s. In data set [3], the Papp B→A amounted to 6.7 ×10⁻⁶ cm/s.
Turning to `Cn1cc(C#N)c2cccc(Nc3nc4ccccc4o3)c21`, the IC50 in data set [4] came out at 58.4 µM.
Turning to `c1ccc(-c2ccc3c(-c4ccncc4)c[nH]c3c2)cc1`, the IC50 in data set [4] was determined as 0.456 µM; in the data set with PBMC, 10 µM.
As to `CN(C(=O)Nc1cccc2c(-c3ccncc3)c[nH]c12)c1ccccc1`, the midpoint of inhibition in data set [4], the IC50, lay at 19.5 µM.
`CCn1cc(C#N)c2ccc(NS(=O)(=O)Cc3ccccc3)cc21`: in data set [5], the 50% inhibitory concentration (IC50) result was “Not Active”.
The compound `Cc1[nH]c2cc(NC(=O)N(C)c3ccccc3)ccc2c1-c1ccncc1` returned an IC50 in data set [4] of 0.128 µM.
As to `CCOC(=O)c1ccc2c(-c3ccncc3)c[nH]c2c1`, half-maximal inhibition in data set [4] (IC50) required 0.586 µM.
`N#Cc1c[nH]c2c(OCc3ccccc3)cccc12`: in data set [5], the 50% inhibitory concentration (IC50) result is given as “Not Active”.
In the case of `CN(C(=O)Nc1ccc2c(C#N)cn(C)c2c1)c1ccccc1`, in data set [4], half-maximal inhibition (IC50) was put at 17 µM.
As to `Cn1cc(C#N)c2ccc(NC(=O)Nc3ccccc3)cc21`, the 50% inhibitory concentration (IC50) was determined as 0.722 µM in data set [4] and 14 µM with PBMC.
In turn, `O=S(=O)(Nc1cccc2c(-c3ccncc3)c[nH]c12)c1ccccc1` registered an IC50 in data set [4] of 6.21 µM.
Same read-out and setting: to `N#Cc1c[nH]c2cc(OCc3ccccc3)ccc12` belongs 71.8 µM.
On the same count and under the same terms, to `CNOC(=O)Nc1ccc2c(C#N)cn(C)c2c1` belongs 4.04 µM.
The same measure, in the same setting: to `Cn1cc(C#N)c2ccc(NS(=O)(=O)Cc3ccccc3)cc21` belongs 21 µM; to `CN(C(=O)Nc1cccc2c(C#N)cn(C)c12)c1ccccc1`, 7.85 µM.
Compound `Cc1[nH]c2cc(NS(=O)(=O)c3ccccc3)ccc2c1-c1ccncc1` gave an IC50 in data set [4] of 0.222 µM.
On to `c1ccc2c(-c3ccncc3)c[nH]c2c1`, for which, in data set [1], the log distribution coefficient (logD) amounted to 2.81. The compound further yielded a half-inhibitory concentration (IC50) in the data set on PBMC of 28 µM. Moreover, in data set [2], the Papp A→B was found to be 26.2 ×10⁻⁶ cm/s. Further, the Papp B→A in data set [3] amounted to 23.9 ×10⁻⁶ cm/s.
Consider `O=S(=O)(Nc1ccc2c(-c3ccncc3)c[nH]c2c1)c1ccccc1`, for which the logD in data set [1] is 2.01. Moreover, the IC50 was found to be 0.364 µM in data set [4] and 14 µM with PBMC. Further, in data set [6], the concentration in solution (solubility) was 8 µg/mL (≈ 22.9 µM). Besides, the Papp A→B in data set [2] was 6.5 ×10⁻⁶ cm/s. The Papp B→A in data set [3] came to 9.3 ×10⁻⁶ cm/s.
As for `O=C(NOCc1ccccc1)Nc1ccc2c(-c3ccncc3)c[nH]c2c1`, the logD in data set [1] amounted to 3.54. Moreover, the solubility in data set [7] turned out to be 3.2 µg/mL (≈ 8.93 µM); in data set [6], 17.5 µg/mL (≈ 48.8 µM). Also, the figures for the IC50 (in data set [4]; with PBMC) were 0.076 µM and 4.6 µM, respectively. The Papp A→B in data set [2] was 6.5 ×10⁻⁶ cm/s. For the same compound, the Papp B→A in data set [3] was 7.3 ×10⁻⁶ cm/s.
`N#Cc1c[nH]c2cc(N)ccc12`: the concentration for half-maximal inhibition (IC50) result in data set [5] is listed as “Not Active”.
For `O=C(Nc1ccccc1)Nc1ccc2c(-c3ccncc3)c[nH]c2c1`, in data set [5], the IC50 entry was “Not Active”.
On to `Cn1cc(C#N)c2ccc(NC(=O)NOCc3ccccc3)cc21`, for which, in data set [1], the pH-dependent lipophilicity (logD) amounted to 2.74. In addition, the solubility was 4 µg/mL (≈ 12.5 µM) in data set [7] and 4.5 µg/mL (≈ 14 µM) in data set [6]. Besides, the values for the IC50 (in data set [4]; with PBMC) were 1.17 µM and 17 µM, respectively. Besides, the Papp A→B in data set [2] came to 19.3 ×10⁻⁶ cm/s. For the same compound, the Papp B→A in data set [3] worked out at 19.1 ×10⁻⁶ cm/s.

Source of the values: ChEMBL document CHEMBL1147021, “Novel indole inhibitors of IMPDH from fragments: synthesis and initial structure-activity relationships” (Bioorg Med Chem Lett, 2006).
